Assay results taken from ChEMBL document CHEMBL1132600.

Key:
[1] = substrate: CCCCC/C=C\C/C=C\C/C=C\C/C=C\CCCC(=O)NCCO; assay: (§1) V max value for hydrolysis by rat brain microsomal anandamide amidohydrolase (AAH).
Method in brief: (§2)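 Sprague–Dawley rat brain microsomes (105000g pellet) at 0.3 mg/mL protein, 37 °C, pH 7.4, BSA as carrier. Varied substrate concentrations, sampled at least four times within the linear initial range. Arachidonic acid formed measured by RP-HPLC (UV 204 nm, calibration curve). Initial velocity vs substrate concentration fitted to Michaelis–Menten.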

[2] = substrate: CCCCC/C=C\C/C=C\C/C=C\C/C=C\CCCC(=O)N[C@@H](C)CO; assay: as §1; method in brief: as §2
[3] = substrate: CCCCC/C=C\C/C=C\C/C=C\C/C=C\CCCC(=O)N[C@H](C)CO; assay: as §1; method in brief: as §2
[4] = substrate: CCCCC/C=C\C/C=C\C/C=C\C/C=C\CCCC(N)=O; assay: as §1; method in brief: as §2
[5] = substrate: CCCCC/C=C\C/C=C\C/C=C\C/C=C\CCCC(=O)NCCO; assay: (§3) Km value for hydrolysis by rat brain microsomal anandamide amidohydrolase (AAH).; method in brief: as §2
[6] = substrate: CCCCC/C=C\C/C=C\C/C=C\C/C=C\CCCC(=O)N[C@@H](C)CO; assay: as §3; method in brief: as §2
[7] = substrate: CCCCC/C=C\C/C=C\C/C=C\C/C=C\CCCC(=O)N[C@H](C)CO; assay: as §3; method in brief: as §2
[8] = substrate: CCCCC/C=C\C/C=C\C/C=C\C/C=C\CCCC(=O)Nc1ccccc1O; assay: as §3; method in brief: as §2
[9] = substrate: CCCCC/C=C\C/C=C\C/C=C\C/C=C\CCCC(N)=O; assay: as §3; method in brief: as §2
[10] = substrate: CCCCC/C=C\C/C=C\C/C=C\C/C=C\CCCC(=O)Nc1ccccc1O

B1: Fatty-acid amide hydrolase 1 (Rattus norvegicus), P97612 (protein)
chain: MVLSEVWTTLSGVSGVCLACSLLSAAVVLRWTGRQKARGAATRARQKQRASLETMDKAVQRFRLQNPDLDSEALLTLPLLQLVQKLQSGELSPEAVFFTYLGKAWEVNKGTNCVTSYLTDCETQLSQAPRQGLLYGVPVSLKECFSYKGHDSTLGLSLNEGMPSESDCVVVQVLKLQGAVPFVHTNVPQSMLSFDCSNPLFGQTMNPWKSSKSPGGSSGGEGALIGSGGSPLGLGTDIGGSIRFPSAFCGICGLKPTGNRLSKSGLKGCVYGQTAVQLSLGPMARDVESLALCLKALLCEHLFTLDPTVPPLPFREEVYRSSRPLRVGYYETDNYTMPSPAMRRALIETKQRLEAAGHTLIPFLPNNIPYALEVLSAGGLFSDGGRSFLQNFKGDFVDPCLGDLILILRLPSWFKRLLSLLLKPLFPRLAAFLNSMRPRSAEKLWKLQHEIEMYRQSVIAQWKAMNLDVLLTPMLGPALDLNTPGRATGAISYTVLYNCLDFPAGVVPVTTVTAEDDAQMELYKGYFGDIWDIILKKAMKNSVGLPVAVQCVALPWQEELCLRFMREVEQLMTPQKQPS
How did the Vmax (nM min-1 mg-1) [1] turn out when B1 was run?
Its Vmax (nM min-1 mg-1) is 1.4.

What about the Vmax (nM min-1 mg-1) [2] of the same protein?
Its Vmax (nM min-1 mg-1) is 0.39.

And the Vmax (nM min-1 mg-1) [3]?
The Vmax (nM min-1 mg-1) was 0.37.

And the Vmax (nM min-1 mg-1) [4]?
Its Vmax (nM min-1 mg-1) is 2.89.

And the Km [5]?
The Km was 2.78 µM.

And the Km [6]?
The Km was 7.94 µM.

And the Km [7]?
Its Km is 33 µM.

What about the Km [8] of the same protein?
The Km was 7.31 µM.

What about the Km [9] of the same protein?
The Km was 2.34 µM.

What about the Vmax (nM min-1 mg-1) [10] of the same protein?
The Vmax (nM min-1 mg-1) was 3.17.
